Test results reported in ChEMBL document CHEMBL3877303 (J Med Chem, 2017).
The source made the active and inactive calls. No cut-off for these calls is given here.

Experiments:
[1] = molecular target: T1, Mast/stem cell growth factor receptor Kit (Homo sapiens, UniProt P10721); details: 1 uM
[2] = molecular target: T1, Mast/stem cell growth factor receptor Kit; details: GISTT1, 1 uM
[3] = molecular target: T1, Mast/stem cell growth factor receptor Kit; details: GISTT1, 1 uM; remark: listed apart in the source
[4] = Cell cycle arrest in human GIST882 cells assessed as accumulation at G0/G1 phase at 0.3 uM after 48 hrs by propidium iodide/RNase staining based flow cytometry; format: functional
Procedure, shortened: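 Cells were exposed to serially diluted compound, then fixed in cold 70% ethanol overnight at -20 °C. They were stained with PI/RNase buffer for DNA-content cell-cycle analysis.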

[5] = Anticancer activity against human K562 cells xenografted in nu/nu mouse assessed as tumor weight at 25 mg/kg administered via oral gavage measured after 28 days (reference value: 6.75 g); format: functional
Procedure, shortened: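 Female nu/nu mice received ten million K562 cells subcutaneously in the right flank, in PBS mixed 1:1 with Matrigel. Daily oral gavage began at 200-400 mm³ tumor size, with 4 or 5 mice per group. Dosing was 25, 50 or 100 mg/kg/d or vehicle (0.5% methylcellulose/0.4% Tween80) for 28 days. Body weight and tumor size were normalized to initial values, and final tumor weight was recorded. Data are mean ± SEM.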

[6] = tested on: Mast/stem cell growth factor receptor Kit (Homo sapiens), P10721 [L576P]; assay: Inhibition of Tel-fused c-KIT L576P mutant (unknown origin) expressed in BAF3 cells assessed as growth inhibition measured after 72 hrs by CellTiter-Glo or CCK8 assay; format: cell-based
Procedure, shortened: (§1)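 BaF3 lines were made by retroviral transduction with kinase-fusion MSCV vectors packaged in HEK293T cells. Cells were selected with puromycin for 48 h, then selected again without IL-3 so growth depends on the introduced kinase. […] They were seeded at 1 to 2.5×10^4 cells/mL with compound dilutions and incubated 72 h. Viability was read by CellTiter-Glo luminescence or CCK-8 absorbance (450/655 nm), normalized to DMSO control; GI50 was curve-fitted from triplicate tests.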

BaF3 = assay: Inhibition of BCR/ABL p210 fusion protein Y253H mutant (unknown origin) expressed in BAF3 cells assessed as growth inhibition measured after 72 hrs by CellTiter-Glo or CCK8 assay; format: cell-based; details: Homo sapiens
Procedure, shortened: as §1

[7] = molecular target: Platelet-derived growth factor receptor beta (Homo sapiens, UniProt P09619); assay: Inhibition of recombinant His-tagged human PDGFR-beta cytoplasmic domain (558 to 1106 residues) expressed in baculovirus expression system measured after 1 hr by FRET based Z'Lyte assay
Procedure, shortened: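 Z'-LYTE FRET biochemical kinase assay run by Invitrogen on selected kinases identified from binding profiling; IC50 from dose-response.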

[8] = molecular target: T1, Mast/stem cell growth factor receptor Kit; assay: Inhibition of c-KIT mediated signaling pathways assessed as reduction in ERK1/2 phosphorylation at T202/Y204 in human GIST882 cells at 0.03 to 10 uM measured after 2 hrs by immunoblotting; format: cell-based
Procedure, shortened: (§2)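 After an ice-cold PBS wash, cells were lysed in RIPA buffer (50 mM Tris pH 8.0) with protease and phosphatase inhibitors, and protein was quantified by BCA. Lysates were run on SDS-PAGE, transferred to PVDF and blocked in 5% milk/TBST. Phospho- and total proteins were probed by immunoblot with ECL detection; β-actin served as loading control.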

[9] = molecular target: Tyrosine-protein kinase ABL1 (Homo sapiens, UniProt P00519); assay: Inhibition of C-terminal His-tagged human ABL1 expressed in baculovirus infected SF9 cells assessed as residual activity at 1 uM using Tyr 02 peptide as substrate measured after 1 hr by FRET based Z'Lyte assay relative to control
[10] = molecular target: T1, Mast/stem cell growth factor receptor Kit; assay: Inhibition of c-KIT mediated signaling pathways assessed as reduction in S6K phosphorylation at T389 in human GISTT1 cells at 0.03 to 10 uM measured after 2 hrs by immunoblotting; format: cell-based
Procedure, shortened: as §2

GISTT1 = assay: Induction of apoptosis in human GISTT1 cells assessed as cleavage of PARP at 0.1 to 3 uM by Western blot analysis; format: functional, cell-based
Procedure, shortened: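 Cells were treated with DMSO or serially diluted compound for the indicated periods. They were washed in ice-cold PBS and lysed in RIPA buffer with protease/phosphatase inhibitors, and protein was quantified by BCA. Lysates were resolved by SDS-PAGE, transferred to PVDF and blocked in 5% milk/TBST. Blots were probed for PARP and caspase-3, with β-actin as loading control, and detected by ECL.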

[11] = molecular target: T1, Mast/stem cell growth factor receptor Kit; assay: Inhibition of c-KIT mediated signaling pathways assessed as reduction in AKT phosphorylation at S473 in human GISTT1 cells at 0.03 to 10 uM measured after 2 hrs by immunoblotting; format: cell-based
Procedure, shortened: as §2

[12] = molecular target: T2, Discoidin domain-containing receptor 2 (Homo sapiens) (UniProt Q16832); assay: Inhibition of recombinant His-tagged human DDR2 cytoplasmic domain expressed in baculovirus expression system assessed as residual activity at 1 uM by KINOMEscan binding assay relative to control
T2 sequence (whole entry): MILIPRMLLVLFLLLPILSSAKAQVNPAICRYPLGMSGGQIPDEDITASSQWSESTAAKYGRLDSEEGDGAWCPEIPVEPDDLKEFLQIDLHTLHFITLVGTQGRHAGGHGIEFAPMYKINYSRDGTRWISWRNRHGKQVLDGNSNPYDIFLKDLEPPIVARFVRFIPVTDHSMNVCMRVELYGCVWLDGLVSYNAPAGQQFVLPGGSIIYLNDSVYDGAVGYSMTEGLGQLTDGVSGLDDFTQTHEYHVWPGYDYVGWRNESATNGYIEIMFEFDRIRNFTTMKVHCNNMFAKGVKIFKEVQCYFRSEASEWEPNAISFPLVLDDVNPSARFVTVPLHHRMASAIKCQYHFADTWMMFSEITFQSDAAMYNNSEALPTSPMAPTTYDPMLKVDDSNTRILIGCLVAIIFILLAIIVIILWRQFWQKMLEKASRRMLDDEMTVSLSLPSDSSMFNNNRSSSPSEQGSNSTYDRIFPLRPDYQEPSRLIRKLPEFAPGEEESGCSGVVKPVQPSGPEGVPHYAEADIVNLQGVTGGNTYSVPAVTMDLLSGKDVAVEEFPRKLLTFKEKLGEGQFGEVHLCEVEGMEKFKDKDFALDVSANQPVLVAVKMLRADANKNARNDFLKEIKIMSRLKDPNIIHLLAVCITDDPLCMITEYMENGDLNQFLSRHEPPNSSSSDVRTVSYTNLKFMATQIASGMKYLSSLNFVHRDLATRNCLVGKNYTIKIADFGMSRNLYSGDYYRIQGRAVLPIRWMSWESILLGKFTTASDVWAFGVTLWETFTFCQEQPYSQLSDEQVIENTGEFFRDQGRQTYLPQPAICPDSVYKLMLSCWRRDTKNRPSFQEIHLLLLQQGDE

T1 sequence (P10721 whole entry): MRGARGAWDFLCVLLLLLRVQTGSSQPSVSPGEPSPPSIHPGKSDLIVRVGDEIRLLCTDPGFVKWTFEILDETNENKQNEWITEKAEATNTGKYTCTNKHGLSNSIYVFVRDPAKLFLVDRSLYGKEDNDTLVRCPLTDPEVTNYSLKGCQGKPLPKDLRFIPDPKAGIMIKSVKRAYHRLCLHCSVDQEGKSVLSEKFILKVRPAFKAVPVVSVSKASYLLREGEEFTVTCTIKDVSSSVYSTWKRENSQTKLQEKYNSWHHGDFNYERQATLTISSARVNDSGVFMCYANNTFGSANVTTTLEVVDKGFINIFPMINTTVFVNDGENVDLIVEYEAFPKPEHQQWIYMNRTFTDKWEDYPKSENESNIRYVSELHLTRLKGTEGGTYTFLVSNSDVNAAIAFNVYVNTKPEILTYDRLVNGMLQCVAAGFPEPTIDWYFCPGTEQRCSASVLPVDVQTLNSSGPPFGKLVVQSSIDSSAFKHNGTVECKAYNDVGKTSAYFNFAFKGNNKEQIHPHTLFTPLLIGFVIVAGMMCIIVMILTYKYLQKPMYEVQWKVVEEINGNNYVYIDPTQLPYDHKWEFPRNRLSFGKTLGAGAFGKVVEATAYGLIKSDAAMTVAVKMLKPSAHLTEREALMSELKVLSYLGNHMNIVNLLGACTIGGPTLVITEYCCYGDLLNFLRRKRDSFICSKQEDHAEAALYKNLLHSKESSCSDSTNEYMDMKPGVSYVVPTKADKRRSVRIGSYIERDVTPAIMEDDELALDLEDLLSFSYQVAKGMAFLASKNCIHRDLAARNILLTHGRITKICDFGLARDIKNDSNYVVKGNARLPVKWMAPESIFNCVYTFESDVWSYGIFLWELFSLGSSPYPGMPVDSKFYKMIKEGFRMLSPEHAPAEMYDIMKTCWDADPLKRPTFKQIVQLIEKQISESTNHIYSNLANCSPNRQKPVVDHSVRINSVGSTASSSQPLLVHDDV
Platelet-derived growth factor receptor beta, sequence (P09619 whole entry, the tested form may be a part): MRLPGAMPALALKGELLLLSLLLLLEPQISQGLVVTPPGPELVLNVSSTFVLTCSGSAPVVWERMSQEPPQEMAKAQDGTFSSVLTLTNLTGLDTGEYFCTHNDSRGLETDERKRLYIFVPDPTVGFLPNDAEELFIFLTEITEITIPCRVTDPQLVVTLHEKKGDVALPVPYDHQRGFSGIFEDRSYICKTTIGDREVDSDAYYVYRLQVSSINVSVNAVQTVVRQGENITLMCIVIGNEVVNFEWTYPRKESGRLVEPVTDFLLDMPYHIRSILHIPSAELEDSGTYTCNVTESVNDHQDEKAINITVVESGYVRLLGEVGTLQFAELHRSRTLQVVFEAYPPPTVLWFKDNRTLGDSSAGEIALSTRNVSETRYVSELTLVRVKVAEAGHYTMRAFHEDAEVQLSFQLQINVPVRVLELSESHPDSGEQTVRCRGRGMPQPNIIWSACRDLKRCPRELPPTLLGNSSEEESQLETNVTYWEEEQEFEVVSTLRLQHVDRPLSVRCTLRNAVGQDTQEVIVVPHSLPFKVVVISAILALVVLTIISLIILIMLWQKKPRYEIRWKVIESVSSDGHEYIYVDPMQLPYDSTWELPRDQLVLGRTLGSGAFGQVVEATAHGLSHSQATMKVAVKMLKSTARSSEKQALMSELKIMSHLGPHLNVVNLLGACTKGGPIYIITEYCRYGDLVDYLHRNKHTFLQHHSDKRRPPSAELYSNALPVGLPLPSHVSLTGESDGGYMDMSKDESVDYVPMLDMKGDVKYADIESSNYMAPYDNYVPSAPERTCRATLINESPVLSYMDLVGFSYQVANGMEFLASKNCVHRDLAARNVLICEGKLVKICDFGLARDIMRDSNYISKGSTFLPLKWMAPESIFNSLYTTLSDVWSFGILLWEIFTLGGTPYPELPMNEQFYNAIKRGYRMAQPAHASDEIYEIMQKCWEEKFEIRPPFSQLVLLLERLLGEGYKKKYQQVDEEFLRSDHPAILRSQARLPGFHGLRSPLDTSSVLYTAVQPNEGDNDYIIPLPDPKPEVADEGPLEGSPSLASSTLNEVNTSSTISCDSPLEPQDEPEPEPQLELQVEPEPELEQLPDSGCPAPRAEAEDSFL
Tyrosine-protein kinase ABL1, sequence (P00519 whole entry): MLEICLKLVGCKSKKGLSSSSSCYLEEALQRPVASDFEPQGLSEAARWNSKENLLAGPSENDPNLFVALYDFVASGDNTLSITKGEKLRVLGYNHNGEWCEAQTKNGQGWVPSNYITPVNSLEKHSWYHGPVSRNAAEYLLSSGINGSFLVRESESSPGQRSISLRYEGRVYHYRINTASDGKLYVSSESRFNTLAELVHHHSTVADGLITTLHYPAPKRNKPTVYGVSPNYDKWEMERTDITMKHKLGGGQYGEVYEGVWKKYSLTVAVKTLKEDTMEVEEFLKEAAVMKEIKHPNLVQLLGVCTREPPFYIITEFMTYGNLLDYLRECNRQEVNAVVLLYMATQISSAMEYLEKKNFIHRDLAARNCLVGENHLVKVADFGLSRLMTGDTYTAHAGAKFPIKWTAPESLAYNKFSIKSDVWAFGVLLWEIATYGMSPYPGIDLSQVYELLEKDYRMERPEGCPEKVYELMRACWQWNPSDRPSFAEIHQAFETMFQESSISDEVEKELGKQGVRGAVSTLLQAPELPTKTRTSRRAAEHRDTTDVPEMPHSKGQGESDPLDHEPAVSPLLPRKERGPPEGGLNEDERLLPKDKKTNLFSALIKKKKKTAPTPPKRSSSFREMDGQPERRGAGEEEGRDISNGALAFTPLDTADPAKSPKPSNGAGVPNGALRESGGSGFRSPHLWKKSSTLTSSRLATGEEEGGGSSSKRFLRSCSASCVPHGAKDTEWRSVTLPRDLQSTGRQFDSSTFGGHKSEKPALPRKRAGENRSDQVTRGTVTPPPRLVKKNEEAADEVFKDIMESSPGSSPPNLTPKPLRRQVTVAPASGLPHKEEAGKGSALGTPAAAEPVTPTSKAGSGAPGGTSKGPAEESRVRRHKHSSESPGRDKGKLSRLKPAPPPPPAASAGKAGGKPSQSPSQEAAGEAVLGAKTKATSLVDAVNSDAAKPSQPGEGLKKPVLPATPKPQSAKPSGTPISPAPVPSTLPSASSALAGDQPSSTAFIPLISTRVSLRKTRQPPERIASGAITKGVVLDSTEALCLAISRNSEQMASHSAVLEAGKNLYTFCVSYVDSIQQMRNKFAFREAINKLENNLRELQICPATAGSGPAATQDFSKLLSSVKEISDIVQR
Mast/stem cell growth factor receptor Kit (Homo sapiens), P10721 [L576P], sequence (P10721 whole entry L576P, the tested form may be a part): as the sequence (P10721 whole entry) above, with L576P counted along it

Row | Compound | inhibition [1] | inhibition [2] | inhibition [3] | Activity [4] | Activity [5] | GI50 [6] | GI50 (BaF3) | IC50 [7] | inhibition [8] | Activity [9] | inhibition [10] | Activity (GISTT1) | inhibition [11] | Activity [12]
1 | Cc1ccc(NC(=O)c2ccc(CN3CCN(C)CC3)cc2)cc1Nc1nccc(-c2cccnc2)n1 [IMATINIB] | Active | Active | Active |  |  |  |  |  |  |  |  |  |  | 
2 | Cc1ccc(C(=O)N2CCC(Oc3cc(NC(=O)c4ccc(CN5CCN(C)CC5)c(C(F)(F)F)c4)ccc3C)CC2)cn1 |  |  |  | Active | 7.46 g | 221 nM | 1670 nM | 80 nM | Active | 0.3% | Active | Active | Active | 0.65%
